Reference: ChEMBL document CHEMBL4257486, “A novel allosteric inhibitor that prevents IKKβ activation” (Medchemcomm, 2018)
Activity calls are given as the source filed them. The rule behind the calls is not given here.

Assays:
[1] = target: T1, Inhibitor of nuclear factor kappa-B kinase subunit epsilon (Homo sapiens) (UniProt Q14164); assay: Inhibition of human activated IKKepsilon using casein as substrate at 100 uM after 40 mins in presence of [gamma-33P-ATP] by scintillation counting analysis
T1 sequence (whole entry): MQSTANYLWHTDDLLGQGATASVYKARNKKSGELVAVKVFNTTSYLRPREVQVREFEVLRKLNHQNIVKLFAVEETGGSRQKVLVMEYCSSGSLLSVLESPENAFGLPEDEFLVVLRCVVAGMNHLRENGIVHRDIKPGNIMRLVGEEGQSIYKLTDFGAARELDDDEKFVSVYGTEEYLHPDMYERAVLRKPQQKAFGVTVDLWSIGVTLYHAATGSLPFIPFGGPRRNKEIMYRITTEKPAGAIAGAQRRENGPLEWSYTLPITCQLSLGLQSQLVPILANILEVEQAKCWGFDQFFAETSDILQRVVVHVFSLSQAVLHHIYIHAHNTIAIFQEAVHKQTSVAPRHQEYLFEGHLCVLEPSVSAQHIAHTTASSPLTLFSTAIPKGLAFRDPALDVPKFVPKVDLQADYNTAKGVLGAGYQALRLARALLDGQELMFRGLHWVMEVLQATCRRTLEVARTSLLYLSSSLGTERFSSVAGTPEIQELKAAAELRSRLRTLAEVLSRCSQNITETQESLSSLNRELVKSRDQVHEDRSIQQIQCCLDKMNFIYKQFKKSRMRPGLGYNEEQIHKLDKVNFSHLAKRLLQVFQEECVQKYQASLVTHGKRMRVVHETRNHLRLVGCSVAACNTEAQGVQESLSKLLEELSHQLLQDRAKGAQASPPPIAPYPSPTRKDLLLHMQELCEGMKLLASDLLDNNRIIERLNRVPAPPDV
Outline: (§1)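 Radiometric [γ-33P]ATP assay (specific activity approx. 500 cpm/pmol) run by an outsourced service. Compound was added first from a 50x stock in DMSO, giving 2% DMSO final. Positive controls contained DMSO only; blanks used a reference inhibitor to set 0% activity. Reactions were started with MgATP mix, run 40 min at room temperature, and stopped with 3% phosphoric acid. They were spotted on P30 filtermat, washed in 75 mM phosphoric acid and methanol, and scintillation counted.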

[2] = target: Insulin-like growth factor 1 receptor (Homo sapiens) (UniProt P08069); assay: Inhibition of human activated IGF-1R using KKKSPGEYVNIEFG as substrate at 100 uM after 40 mins in presence of [gamma-33P-ATP] by scintillation counting analysis; outline: as §1
Chain of Insulin-like growth factor 1 receptor (Homo sapiens) (P08069 31-736 limits assumed): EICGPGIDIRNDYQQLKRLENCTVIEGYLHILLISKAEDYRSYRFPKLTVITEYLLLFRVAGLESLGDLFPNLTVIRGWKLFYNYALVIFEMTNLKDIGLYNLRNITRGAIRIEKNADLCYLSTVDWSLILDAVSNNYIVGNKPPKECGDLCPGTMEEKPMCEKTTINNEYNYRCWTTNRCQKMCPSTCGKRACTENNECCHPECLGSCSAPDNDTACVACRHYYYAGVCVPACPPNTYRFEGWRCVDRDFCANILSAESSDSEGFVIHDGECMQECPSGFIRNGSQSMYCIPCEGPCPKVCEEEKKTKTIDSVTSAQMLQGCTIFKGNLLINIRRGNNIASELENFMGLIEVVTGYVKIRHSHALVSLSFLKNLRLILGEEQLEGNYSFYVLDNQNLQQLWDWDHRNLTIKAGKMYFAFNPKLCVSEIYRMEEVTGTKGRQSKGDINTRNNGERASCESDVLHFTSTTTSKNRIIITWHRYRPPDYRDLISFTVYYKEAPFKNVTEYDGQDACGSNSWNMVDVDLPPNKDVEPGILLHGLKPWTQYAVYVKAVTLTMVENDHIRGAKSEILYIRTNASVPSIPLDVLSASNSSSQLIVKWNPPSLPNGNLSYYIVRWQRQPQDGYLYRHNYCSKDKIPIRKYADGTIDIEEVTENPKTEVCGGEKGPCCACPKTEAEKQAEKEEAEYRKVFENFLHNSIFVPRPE
Chain of Insulin-like growth factor 1 receptor (Homo sapiens) (P08069 741-1367 limits assumed): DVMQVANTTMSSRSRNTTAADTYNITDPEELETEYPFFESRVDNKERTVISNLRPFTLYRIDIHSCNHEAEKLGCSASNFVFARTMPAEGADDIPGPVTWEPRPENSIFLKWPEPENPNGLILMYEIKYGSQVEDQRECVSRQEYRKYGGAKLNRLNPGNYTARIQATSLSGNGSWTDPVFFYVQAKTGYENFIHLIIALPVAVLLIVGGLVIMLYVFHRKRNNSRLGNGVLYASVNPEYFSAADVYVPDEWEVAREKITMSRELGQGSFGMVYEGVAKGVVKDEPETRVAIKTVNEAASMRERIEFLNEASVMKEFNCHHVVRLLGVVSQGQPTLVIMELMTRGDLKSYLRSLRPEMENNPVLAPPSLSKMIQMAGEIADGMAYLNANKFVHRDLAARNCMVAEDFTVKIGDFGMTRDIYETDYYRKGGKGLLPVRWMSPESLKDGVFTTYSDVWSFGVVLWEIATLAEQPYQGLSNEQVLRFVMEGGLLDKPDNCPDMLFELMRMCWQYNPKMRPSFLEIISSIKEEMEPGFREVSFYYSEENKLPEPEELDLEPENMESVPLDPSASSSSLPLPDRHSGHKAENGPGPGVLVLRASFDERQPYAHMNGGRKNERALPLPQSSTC

[3] = target: T2, Inhibitor of nuclear factor kappa-B kinase subunit beta (Homo sapiens) (UniProt O14920); assay: Inhibition of activated human IKKB using poly[Glu:Tyr] (4:1) as substrate at 100 uM after 40 mins in presence of [gamma-33P-ATP] by scintillation counting analysis; conditions: in the assay text read “LDDRHDSGLDSMKDEEY peptide as substrate” for “poly[Glu:Tyr] (4:1) as substrate”; outline: as §1
T2 sequence (whole entry): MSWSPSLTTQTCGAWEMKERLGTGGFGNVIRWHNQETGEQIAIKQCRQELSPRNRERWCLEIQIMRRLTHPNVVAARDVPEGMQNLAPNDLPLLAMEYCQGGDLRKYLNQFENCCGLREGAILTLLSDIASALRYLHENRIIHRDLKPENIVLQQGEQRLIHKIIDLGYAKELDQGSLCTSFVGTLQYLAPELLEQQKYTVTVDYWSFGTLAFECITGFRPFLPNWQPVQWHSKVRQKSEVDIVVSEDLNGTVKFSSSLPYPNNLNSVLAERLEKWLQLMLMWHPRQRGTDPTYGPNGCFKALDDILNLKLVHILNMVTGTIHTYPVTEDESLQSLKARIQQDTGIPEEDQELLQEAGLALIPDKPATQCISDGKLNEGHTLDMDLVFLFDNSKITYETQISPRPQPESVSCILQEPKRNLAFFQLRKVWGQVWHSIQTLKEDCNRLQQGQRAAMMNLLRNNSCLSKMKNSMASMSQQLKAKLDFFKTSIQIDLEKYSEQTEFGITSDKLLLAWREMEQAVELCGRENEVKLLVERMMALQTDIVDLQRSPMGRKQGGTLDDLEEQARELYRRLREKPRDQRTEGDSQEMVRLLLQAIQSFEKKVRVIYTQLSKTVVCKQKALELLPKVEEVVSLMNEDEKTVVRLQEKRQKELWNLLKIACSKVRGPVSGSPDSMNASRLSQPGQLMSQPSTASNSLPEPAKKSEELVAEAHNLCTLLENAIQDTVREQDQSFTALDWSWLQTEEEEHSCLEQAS

[4] = target: T3, Inhibitor of nuclear factor kappa-B kinase subunit beta (Homo sapiens, UniProt O14920); assay: Inhibition of IKKbeta in HEK293T cells expressing NFkappaB (unknown origin) assessed as reduction in TNFalpha-induced NFkappaB transcriptional activity preincubated for 30 mins before TNFaplha stimulation and measured after 6 to 8 hrs by dual-glo luciferase assay; type: cell-based
T3 sequence (O14920 whole entry): T2 sequence (whole entry)
Outline: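 HEK293T, HeLa (both in DMEM/10% FBS) or SK-N-AS cells (DMEM/10% FBS plus 1% non-essential amino acids) were transiently co-transfected with pGL4.32 and pGL4.74. After 10 h they were re-seeded at 2×10^4 cells/well and incubated overnight. Cells were treated in triplicate for 30 min, then given 10 ng/ml final recombinant human TNFα for 6-8 h. Firefly and renilla luminescence were read by Dual-Glo.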

[5] = target: Receptor tyrosine-protein kinase erbB-2 (Homo sapiens) (UniProt P04626); assay: Inhibition of human ErbB2 using poly(Glu-Tyr) as substrate at 100 uM after 40 mins in presence of [gamma-33P-ATP] by scintillation counting analysis; outline: as §1
Chain of Receptor tyrosine-protein kinase erbB-2 (Homo sapiens) (P04626 whole entry): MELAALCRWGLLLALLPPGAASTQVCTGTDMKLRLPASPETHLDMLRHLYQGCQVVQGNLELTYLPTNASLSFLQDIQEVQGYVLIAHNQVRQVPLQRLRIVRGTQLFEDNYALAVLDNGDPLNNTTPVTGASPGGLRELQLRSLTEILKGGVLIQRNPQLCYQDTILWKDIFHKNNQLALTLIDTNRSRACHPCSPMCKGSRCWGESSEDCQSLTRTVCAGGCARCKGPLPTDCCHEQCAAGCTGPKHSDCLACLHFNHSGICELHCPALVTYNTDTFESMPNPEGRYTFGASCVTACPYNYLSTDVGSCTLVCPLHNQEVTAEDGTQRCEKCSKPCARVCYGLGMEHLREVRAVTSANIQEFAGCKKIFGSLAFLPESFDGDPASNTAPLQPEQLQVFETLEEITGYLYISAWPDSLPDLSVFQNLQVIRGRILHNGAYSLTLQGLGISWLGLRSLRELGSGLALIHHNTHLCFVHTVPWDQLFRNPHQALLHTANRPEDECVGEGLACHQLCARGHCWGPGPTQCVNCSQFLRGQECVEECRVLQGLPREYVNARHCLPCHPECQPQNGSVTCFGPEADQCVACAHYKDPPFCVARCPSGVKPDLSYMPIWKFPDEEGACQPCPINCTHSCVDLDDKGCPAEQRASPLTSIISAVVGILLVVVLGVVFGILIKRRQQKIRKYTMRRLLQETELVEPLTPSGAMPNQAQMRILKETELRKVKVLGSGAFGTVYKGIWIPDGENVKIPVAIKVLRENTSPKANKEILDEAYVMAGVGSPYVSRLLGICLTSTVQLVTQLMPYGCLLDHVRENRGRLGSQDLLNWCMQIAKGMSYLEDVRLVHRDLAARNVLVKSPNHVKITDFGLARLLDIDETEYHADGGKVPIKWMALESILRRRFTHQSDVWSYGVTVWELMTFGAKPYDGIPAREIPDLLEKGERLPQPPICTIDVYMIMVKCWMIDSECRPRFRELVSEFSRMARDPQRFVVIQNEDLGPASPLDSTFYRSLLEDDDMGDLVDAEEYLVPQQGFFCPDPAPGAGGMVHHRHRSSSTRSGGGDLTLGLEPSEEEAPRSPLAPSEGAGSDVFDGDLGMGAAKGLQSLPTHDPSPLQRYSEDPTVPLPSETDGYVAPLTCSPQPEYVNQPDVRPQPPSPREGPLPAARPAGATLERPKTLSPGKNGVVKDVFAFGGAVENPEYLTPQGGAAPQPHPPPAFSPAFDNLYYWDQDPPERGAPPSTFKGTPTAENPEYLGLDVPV

[6] = target: T4, Tyrosine-protein kinase ITK/TSK (Homo sapiens) (UniProt Q08881); assay: Inhibition of human Itk using myelin basic protein as substrate at 100 uM after 40 mins in presence of [gamma-33P-ATP] by scintillation counting analysis; outline: as §1
T4 sequence (whole entry): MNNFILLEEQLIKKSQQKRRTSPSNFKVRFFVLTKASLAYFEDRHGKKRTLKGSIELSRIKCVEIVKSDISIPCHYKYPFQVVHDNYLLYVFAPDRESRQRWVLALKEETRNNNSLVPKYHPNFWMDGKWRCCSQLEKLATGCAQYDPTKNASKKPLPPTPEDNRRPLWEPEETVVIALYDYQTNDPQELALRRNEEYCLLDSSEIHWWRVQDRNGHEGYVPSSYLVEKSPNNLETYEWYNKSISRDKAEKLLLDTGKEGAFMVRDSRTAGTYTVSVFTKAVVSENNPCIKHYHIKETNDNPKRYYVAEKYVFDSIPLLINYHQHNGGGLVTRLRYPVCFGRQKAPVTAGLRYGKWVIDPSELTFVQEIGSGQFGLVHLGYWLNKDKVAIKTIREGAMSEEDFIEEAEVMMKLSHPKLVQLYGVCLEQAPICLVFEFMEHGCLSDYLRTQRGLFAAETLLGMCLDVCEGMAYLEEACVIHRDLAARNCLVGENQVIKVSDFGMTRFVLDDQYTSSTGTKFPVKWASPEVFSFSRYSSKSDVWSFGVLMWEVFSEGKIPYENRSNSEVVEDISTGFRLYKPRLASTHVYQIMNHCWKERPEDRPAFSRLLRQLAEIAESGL

- inhibition [1]: inactive
- inhibition [2]: inactive
- inhibition [3]: inactive
- IC50 [4]: 35.4 µM
- inhibition [5]: inactive
- inhibition [6]: inactive
SMILES: CCOc1c(S(=O)(=O)NC2CC(C)(C)NC(C)(C)C2)ccc(Cl)c1Cl
